Source: article PMC5088453 (ACS Omega, 2016)
Where two headings read alike, the source gives them in different places.

Columns and labels:
[1] = tested on: mouse BV-2 microglial cells; conditions: cited from earlier work
[2] = type: in vivo, C57Bl/6J mice; conditions: for FruArg concentration in plasma: mice, i.p. 2.5 μL/g BW of 40 mM FruArg
In short: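 In male C57Bl/6J mice (8 weeks; i.p. 40 mM; n = 3 per time), terminal heparinized blood was taken by cardiac puncture at 15, 30, 60 and 180 min. Plasma was stored at −80 °C. Samples (25 μL plasma plus L-lysine-d8 internal standard) went through phospholipid-removal SPE, then C18 UPLC–MS/MS MRM. Quantitation used a plasma-matrix calibration with 1/x2 weighting. PK parameters came from a fit of the concentration–time curve.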

[3] = Stability of the FruArg stock solution; type: physicochemical; conditions: 200 mM hydroacetate salt in double-distilled water, at 4 °C
[4] = tested on: lipopolysaccharide-induced mouse BV-2 microglial cells; conditions: lipopolysaccharide-induced BV-2 cells, concentration-dependent; cited from earlier work
[5] = type: in vivo, C57Bl/6J mice; conditions: mice, i.p. 40 mM, 2.5 μL/g BW, 15 min; cerebellum, cortex, striatum, hippocampus
In short: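 Male C57Bl/6J mice, 8 weeks old, n = 3, given 40 mM test compound i.p. Brains were saline-perfused, dissected into regions, flash-frozen and stored at −80 °C. Tissue was homogenized in 3 vol water, then centrifuged 20 min at 4 °C. Supernatant (50 μL) was spiked with L-lysine-d8 internal standard and cleaned by phospholipid-removal SPE. Read-out: C18 UPLC–ESI–MS/MS (MRM), expressed as pmol/mg tissue, mean ± SE.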

[6] = at 10 min, 25 mg/kg; ref 39 (Gooyit et al.); cited from earlier work
[7] = mice plasma, i.p. 40 mM, 2.5 μL/g BW

Compound | cell viability [1] | clearance (Cl) [2, 7] | elimination rate (k) [2, 7] | half-life (t1/2) [2, 7] | volume distribution (VD) [2, 7] | AUC0→∞ ([2]; mice plasma, i.p. 40 mM, 2.5 μL/g BW, extrapolated to infinity) | clearance (Cl) ([2]; mice plasma, i.p. 40 mM, 2.5 μL/g BW, unit as in Table 2) | FruArg concentration in plasma ([2]; 15 min, average n = 3 ± SE) | FruArg concentration in plasma ([2]; 30 min, average n = 3 ± SE) | FruArg concentration in plasma ([2]; 60 min, average n = 3 ± SE) | FruArg concentration in plasma ([2]; 180 min, plasma LOQ 1 μM) | stability of stock solution [3] | nitric oxide (NO) production [4] | FruArg concentration in brain tissue, all four subregions [5] | concentration in the brain tissue [6]
N=C(N)NCCC[C@H](NCC(=O)[C@@H](O)[C@H](O)[C@H](O)CO)C(=O)O [FruArg, N-α-(1-deoxy-D-fructos-1-yl)-L-arginine] | without affecting the cell viability | 1.8 × 10^–4 L·min | 6.91 × 10^–2 min^–1 | 10.03 min | 2.63 × 10^–3 L | 4930 µM·min | 1.8 × 10^–4 L·min^–1 | 111 ± 3 µM | 33 ± 9 µM | 5 ± 2 µM | below the LOQ | at least 6 months | suppressing nitric oxide (NO) production | 4–7 pmol/mg tissue | 
O=S(=O)(CC1CS1)c1ccc(Oc2ccccc2)cc1 (stereo not drawn) [SB-3CT] |  |  |  |  |  |  |  |  |  |  |  |  |  |  | 5.0 ± 0.8 pmol/mg
